Measurements as given in ChEMBL document CHEMBL1122581, “Antiviral activity of C-5 substituted tubercidin analogues” (1984).
≈ marks a conversion by molar mass, not a printed value.

Legend:
Assay type in all cases: functional
[1] = tested on: Mammalian orthoreovirus 1; assay: Compound was tested for the concentration required to reduce reovirus type 1 induced cytopathogenicity by 50% in Vero cell cultures
[2] = tested on: Vesicular stomatitis virus; assay: Compound was tested for the concentration required to reduce vesicular stomatitis virus induced cytopathogenicity by 50% in HeLa cell cultures
[3] = tested on: Sindbis virus; assay: Compound was tested for the concentration required to reduce sindbis virus induced cytopathogenicity by 50% in Vero cell cultures
[4] = tested on: Coxsackievirus B4; assay: Compound was tested for the concentration required to reduce coxsackie virus B4 induced cytopathogenicity by 50% in HeLa cell cultures; conditions: Enterovirus B
[5] = tested on: Vesicular stomatitis virus; assay: Compound was tested for the concentration required to reduce vesicular stomatitis virus induced cytopathogenicity by 50% in primary rabbit kidney cell cultures
[6] = tested on: Human respirovirus 3; assay: Compound was tested for the concentration required to reduce parainfluenza virus type 3 induced cytopathogenicity by 50% in Vero cell cultures
[7] = tested on: Human alphaherpesvirus 1; assay: Compound was tested for the concentration required to reduce HSV-1 (KOS) induced cytopathogenicity by 50% in primary rabbit kidney cell cultures
[8] = tested on: L1210; assay: Dose required to inhibit proliferation of L-1210 Cells by 50%; conditions: Mus musculus, read-out: ID50 (the source's name)
Summary of the method: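 Inhibition of proliferation of murine leukemia L-1210 cells in exponential growth phase. ID50 is the dose inhibiting cell proliferation by 50%, given plus or minus standard deviation.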

[9] = tested on: Human alphaherpesvirus 2; assay: Compound was tested for the concentration required to reduce HSV-2 (G) induced cytopathogenicity by 50% in primary rabbit kidney cell cultures
[10] = tested on: Coxsackievirus B4; assay: Compound was tested for the concentration required to reduce coxsackie virus B4 induced cytopathogenicity by 50% in Vero cell cultures; conditions: Enterovirus B
[11] = tested on: Poliovirus 1; assay: Concentration required to reduce polio virus type 1 induced cytopathogenicity by 50% in HeLa cell cultures.; conditions: Enterovirus C
[12] = species on record: Oryctolagus cuniculus; assay: Compound was tested for the concentration required to cause a microscopically detectable alteration in normal cell morphology in primary rabbit kidney cell cultures; conditions: read-out: Min cytotoxic concentration
Summary of the method: (§1)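 Uninfected cell monolayers were run in parallel with the antiviral assays and exposed to compound for the same period as the infected cultures. The end point was the lowest concentration giving a microscopically detectable disruption of normal cell morphology.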

[13] = tested on: Vero; assay: Compound was tested for the concentration required to cause a microscopically detectable alteration in normal cell morphology in Vero cell cultures; conditions: Chlorocebus sabaeus, read-out: Min cytotoxic concentration; summary of the method: as §1
[14] = tested on: HeLa; assay: Compound was tested for the concentration required to cause a microscopically detectable alteration in normal cell morphology in HeLa cell cultures; conditions: Homo sapiens, read-out: Min cytotoxic concentration; summary of the method: as §1
[15] = tested on: Sindbis virus; assay: Concentration required to reduce sindbis virus induced cytopathogenicity by 50% in vero cell cultures.
[16] = tested on: Human alphaherpesvirus 1; assay: Concentration required to reduce HSV-1 (KOS) induced cytopathogenicity by 50% in primary rabbit kidney cell cultures.
[17] = tested on: Vesicular stomatitis virus; assay: Concentration required to reduce vesicular stomatitis virus induced cytopathogenicity by 50% in HeLa cell cultures.
[18] = tested on: Coxsackievirus B4; assay: Concentration required to reduce coxsackie virus B4 induced cytopathogenicity by 50% in vero cell cultures.; conditions: Enterovirus B
[19] = tested on: Vesicular stomatitis virus; assay: Concentration required to reduce vesicular stomatitis virus induced cytopathogenicity by 50% in primary rabbit kidney cell cultures.
[20] = tested on: Vero; assay: Concentration required to cause a microscopically detectable alteration in cell morphology in vero cell cultures.; conditions: Chlorocebus sabaeus, read-out: Min cytotoxic concentration; summary of the method: as §1
[21] = tested on: Human alphaherpesvirus 2; assay: Concentration required to reduce HSV-2 (G) induced cytopathogenicity by 50% in primary rabbit kidney cell cultures.
[22] = tested on: Mammalian orthoreovirus 1; assay: Concentration required to reduce reovirus type 1 induced cytopathogenicity by 50% in vero cell cultures.
[23] = tested on: Human respirovirus 3; assay: Concentration required to reduce parainfluenza virus type 3 induced cytopathogenicity by 50% in vero cell cultures.
[24] = tested on: HeLa; assay: Concentration required to cause a microscopically detectable alteration in cell morphology in HeLa cell cultures.; conditions: Homo sapiens, read-out: Min cytotoxic concentration; summary of the method: as §1
[25] = species on record: Oryctolagus cuniculus; assay: Concentration required to cause a microscopically detectable alteration in cell morphology in primary rabbit kidney cell cultures.; conditions: read-out: Min cytotoxic concentration; summary of the method: as §1
[26] = tested on: Coxsackievirus B4; assay: Concentration required to reduce coxsackie virus 4 induced cytopathogenicity by 50% in HeLa cell cultures.; conditions: Enterovirus B

SMILES | IC50 [8] | MIC [11] | MIC [15] | MIC [16] | MIC [17] | MIC [18] | MIC [19] | MCC [20] | MIC [21] | MIC [22] | MIC [23] | MCC [24] | MCC [25] | MIC [26] | other results
Nc1ncnc2c1ncn2C[C@@H](O)CO | 170 µg/mL (≈ 813 µM) | > 400 µg/mL |  |  |  |  |  |  |  |  |  |  |  |  | MIC [1]: 70 µg/mL (≈ 335 µM); MIC [2]: 10 µg/mL (≈ 47.8 µM); MIC [3]: > 400 µg/mL; MIC [4]: > 400 µg/mL; MIC [5]: 10 µg/mL (≈ 47.8 µM); MIC [6]: 20 µg/mL (≈ 95.6 µM); MIC [7]: > 400 µg/mL; MIC [9]: > 400 µg/mL; MIC [10]: 400 µg/mL (≈ 1910 µM); MCC [12]: ≥ 400 µg/mL; MCC [13]: > 400 µg/mL; MCC [14]: > 400 µg/mL
Nc1ncnc2c1cc(Br)n2C1O[C@H](CO)[C@@H](O)[C@H]1O (stereo partly specified) | 36.5 µg/mL (≈ 106 µM) | 150 µg/mL (≈ 435 µM) | > 200 µg/mL | > 400 µg/mL | 400 µg/mL (≈ 1160 µM) | 70 µg/mL (≈ 203 µM) | 300 µg/mL (≈ 869 µM) | 400 µg/mL | > 400 µg/mL | 70 µg/mL (≈ 203 µM) | 70 µg/mL (≈ 203 µM) | 400 µg/mL | > 400 µg/mL | > 200 µg/mL | 
Nc1ncnc2c1c(Br)c(Br)n2C1O[C@H](CO)[C@@H](O)[C@H]1O (stereo partly specified) | 2.31 µg/mL (≈ 5.45 µM) | > 10 µg/mL | > 10 µg/mL | > 100 µg/mL | > 10 µg/mL | 10 µg/mL (≈ 23.6 µM) | > 40 µg/mL | 40 µg/mL | > 40 µg/mL | 10 µg/mL (≈ 23.6 µM) | > 10 µg/mL | 40 µg/mL | 100 µg/mL | > 10 µg/mL | 
Nc1ncnc2c1c(CCCO)cn2C1O[C@H](CO)[C@@H](O)[C@H]1O (stereo partly specified) | 1.28 µg/mL (≈ 3.95 µM) | 7 µg/mL (≈ 21.6 µM) | > 10 µg/mL | 7 µg/mL (≈ 21.6 µM) | 2 µg/mL (≈ 6.17 µM) | 7 µg/mL (≈ 21.6 µM) | 7 µg/mL (≈ 21.6 µM) | 40 µg/mL | > 10 µg/mL | 2 µg/mL (≈ 6.17 µM) | 2 µg/mL (≈ 6.17 µM) | 40 µg/mL | > 40 µg/mL | 7 µg/mL (≈ 21.6 µM) | 
Nc1ncnc2c1c(/C=C/Br)cn2C1O[C@H](CO)[C@@H](O)[C@H]1O (stereo partly specified) | 7.84 µg/mL (≈ 21.1 µM) | > 1 µg/mL | > 1 µg/mL | > 1 µg/mL | > 1 µg/mL | > 1 µg/mL | > 1 µg/mL | 4 µg/mL | > 1 µg/mL | 1 µg/mL (≈ 2.69 µM) | 1 µg/mL (≈ 2.69 µM) | 4 µg/mL | > 4 µg/mL | > 1 µg/mL | 
Nc1ncnc2c1c(Cl)c(Cl)n2C1O[C@H](CO)[C@@H](O)[C@H]1O (stereo partly specified) | 10.1 µg/mL (≈ 30.1 µM) | > 10 µg/mL | > 10 µg/mL | > 40 µg/mL | > 10 µg/mL | > 10 µg/mL | > 40 µg/mL | 40 µg/mL | > 40 µg/mL | > 10 µg/mL | > 10 µg/mL | 40 µg/mL | 40 µg/mL | > 10 µg/mL | 
N#C/C=C/c1cn(C2O[C@H](CO)[C@@H](O)[C@H]2O)c2ncnc(N)c12 (stereo partly specified) | 1.36 µg/mL (≈ 4.29 µM) | 4 µg/mL (≈ 12.6 µM) | > 40 µg/mL | 2 µg/mL (≈ 6.3 µM) | 0.4 µg/mL (≈ 1.26 µM) | > 10 µg/mL | 20 µg/mL (≈ 63 µM) | 100 µg/mL | 20 µg/mL (≈ 63 µM) | 20 µg/mL (≈ 63 µM) | 7 µg/mL (≈ 22.1 µM) | 4 µg/mL | 100 µg/mL | 1 µg/mL (≈ 3.15 µM) | 
CC(O)c1cn(C2O[C@H](CO)[C@@H](O)[C@H]2O)c2ncnc(N)c12 (stereo partly specified) | 0.111 µg/mL (≈ 0.358 µM) | 0.2 µg/mL (≈ 0.645 µM) | 7 µg/mL (≈ 22.6 µM) | 2 µg/mL (≈ 6.45 µM) | 0.2 µg/mL (≈ 0.645 µM) | 2 µg/mL (≈ 6.45 µM) | 0.4 µg/mL (≈ 1.29 µM) | 40 µg/mL | 7 µg/mL (≈ 22.6 µM) | 0.4 µg/mL (≈ 1.29 µM) | 0.7 µg/mL (≈ 2.26 µM) | 40 µg/mL | 10 µg/mL | 0.7 µg/mL (≈ 2.26 µM) | 
COC(C)c1cn(C2O[C@H](CO)[C@@H](O)[C@H]2O)c2ncnc(N)c12 (stereo partly specified) | 0.404 µg/mL (≈ 1.25 µM) | 0.7 µg/mL (≈ 2.16 µM) | > 40 µg/mL | 20 µg/mL (≈ 61.7 µM) | > 10 µg/mL | 2 µg/mL (≈ 6.17 µM) | > 40 µg/mL | 100 µg/mL | > 40 µg/mL | > 1 µg/mL | 2 µg/mL (≈ 6.17 µM) | 10 µg/mL | 100 µg/mL | 0.7 µg/mL (≈ 2.16 µM) | 
